Experimental findings from ChEMBL document CHEMBL2177013, “Synthesis and biological evaluation of tylophorine-derived dibenzoquinolines as orally active agents: exploration of the role of tylophorine e ring on biological activity” (J Med Chem, 2012) are described below.

In brackets after ≈: the same amount, converted by molar mass. Activity calls are given as the source filed them. The calls are words filed in the database; no cut-off is given here.

The subject of data set [1] is Transmissible gastroenteritis virus. Nature of the data set: Antiviral activity against Transmissible gastroenteritis virus infected in ST cells assessed as reduction in caspase-3 activation pre-treated before virus infection measured 16 hrs post virus infection by Western blotting. Type of data set: functional, organism-based. The gist of the method: (§1)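 ST cells pretreated with compound, then infected with TGEV. Western blot for nucleocapsid (N) protein, caspase 3 (cleavage of procaspase 3) and GAPDH at 16 hpi. Representative of at least three independent experiments.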
(Immunoblotting shows a protein as a band on a membrane.)

Data set [2] in a line: AUC (0 to infinity) in Sprague-Dawley rat at 3 mg/kg, po by HPLC-MS method. In kind it is ADME, organism-based. Details: dose 3 mg/kg, route oral, time infinity. The settings on record: plasma. The gist of the method: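 Male rats (330−380 g, 9−10 weeks old), jugular vein cannulated 1 day before dosing, fasted; 3 mg/kg iv or oral in DMA/PEG400 (30/70, v/v), n = 3. Blood (150 μL) drawn at 0, 2, 5 (iv only), 15, 30 min and 1, 2, 4, 6, 8, 12, 24 h, kept on ice; plasma analysed by HPLC-MS; noncompartmental analysis.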

A short description of data set [3]: Cytotoxicity against mouse RAW264.7 cells. Type of data set: cell-based. The gist of the method: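 RAW264.7 cells stimulated with LPS/IFNγ and compound-treated in parallel with the NO assay; CC50 taken as concentration giving 50% inhibition of cell growth. Mean of at least three experiments, each in duplicate.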
The subject of the next data set is RAW264.7. Nature of the data set: Reduction in LPS/INFgamma-induced iNOS protein expression in mouse RAW264.7 cells incubated for 20 hrs by Western blotting. Type of data set: functional, cell-based. A digest of the protocol:
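LPS/IFNγ-stimulated RAW264.7 cells treated with compound for 20 h. iNOS, COX-2 and GAPDH detected by Western blot; representative of at least three independent experiments.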

Data set [4] deals with Transmissible gastroenteritis virus. Nature of the data set: Antiviral activity against Transmissible gastroenteritis virus infected in ST cells assessed as reduction in N-protein expression pre-treated before virus infection measured 16 hrs post virus infection by Western blotting. In kind it is functional, organism-based. The gist of the method:
as §1

For data set [5] the test system is unchanged. In words: Antiviral activity against Transmissible gastroenteritis virus infected in ST cells pre-treated 2 hrs before virus infection measured 6 hrs post virus infection by immunofluorescent assay. In kind it is functional, organism-based. The settings on record: Alphacoronavirus 1, ST. A digest of the protocol:
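ST cells, with or without 2 h compound pretreatment (10 concentrations), infected with TGEV at MOI 10. Immunofluorescence with anti-spike and anti-nucleocapsid antibodies at 6 hpi. EC50 from dose–response curves, mean of at least three experiments, each in duplicate.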

A short description of data set [6]: Volume of distribution at steady state in Sprague-Dawley rat at 3 mg/kg, iv by HPLC-MS method. Type of data set: ADME, organism-based. Details: dose 3 mg/kg, route intravenous. Conditions: in vivo, read-out: Vdss. The gist of the method: (§2)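 Male rats (330−380 g, 9−10 weeks), jugular vein cannula implanted 1 day before, fasted. 3 mg/kg given iv or orally (n = 3) in DMA/PEG400 30/70 v/v. Blood (150 μL) drawn at 0, 2, 5 (iv only), 15, 30 min and 1, 2, 4, 6, 8, 12, 24 h; plasma analysed by HPLC-MS; noncompartmental analysis.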

Data set [7] relates to A549. Nature of the data set: Growth inhibition of human A549 cells. Type of data set: functional. The gist of the method:
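Cells seeded per well: NUGC-3 4500, HONE-1 6000, MCF-7 6500, NCI-H460 2500, HepG2 10000, A549 5000; A549 grown in RPMI 1640 with 2 g/L NaHCO₃, 2 mM L-glutamine and 10% FBS. GI₅₀ = concentration giving 50% growth inhibition, mean of at least three experiments each in duplicate. Paclitaxel served as positive control.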

Data set [8] is described as follows: Solubility in DMSO. In kind it is physicochemical. A digest of the protocol:
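Compound dissolved in DMSO with sonication; maximal volume before precipitation measured and used to calculate saturation solubility.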

Data set [9] relates to A549. Nature of the data set: Down regulation of cyclin A2 expression in human A549 cells incubated for 24 hrs by Western blotting. In kind it is functional, cell-based.
A short description of data set [10]: Tmax in Sprague-Dawley rat at 3 mg/kg, po by HPLC-MS method. Type of data set: ADME, organism-based. On the set-up: dose 3 mg/kg, route oral. The settings on record: in vivo. A digest of the protocol:
as §2

A short description of data set [11]: Oral bioavailability in Sprague-Dawley rat at 3 mg/kg by HPLC-MS method. Type of data set: ADME, organism-based. The settings on record: in vivo. A digest of the protocol: as §2
A short description of data set [12]: Cmax in Sprague-Dawley rat at 3 mg/kg, po by HPLC-MS method. The settings on record: in vivo. Type of data set: ADME, organism-based. On the set-up: dose 3 mg/kg, route oral. A digest of the protocol:
as §2

The term AUC(0-inf) denotes the area under the concentration-time curve extrapolated to infinity. Low values mean low exposure, high ones high exposure. In general, CC50 refers to the concentration giving 50% cytotoxicity. By EC50 is commonly meant the concentration at which the effect is half-maximal. Usually GI50 stands for the concentration that inhibits growth by half. Read a low GI50 as more potent growth inhibition. As a reminder, the solubility is the dissolved amount per volume that the medium holds. By Tmax is commonly meant the time from dosing to the highest level. As a reminder, the bioavailability is the share of a dose that reaches the circulation, judged against a reference dose that is usually intravenous. Low values mean poor availability, high ones good availability. For orientation: Cmax means the maximum level reached in the sampled fluid or tissue. `CCN1Cc2c(c3ccc(OC)cc3c3cc(OC)c(OC)cc23)C(O)C1` (stereo not drawn): the outcome (in data set [1]; with RAW264.7; in data set [4]; with A549 [9]) was Active. Moreover, the area under the curve AUC(0-inf) in data set [2] is 646 ng·h/mL. This compound came in with a CC50 in data set [3] of 240 nM. Further, the EC50 in data set [5] stood at 40 nM. Moreover, the Vd in data set [6] came to 2.7 L/kg. In the data set with A549 [7], the GI50 is 20 nM. This compound displayed a solubility in data set [8] of 60.5 mM (≈ 22.2 mg/mL). Also, the time to peak (Tmax) in [10] stood at 18 min. The compound also gave a bioavailability in data set [11] of 63.5%. For the same compound, the Cmax in data set [12] was 72.4 ng/mL.
